What all share (format): functional
In assay [1] the test system is A549. Description: Cytotoxicity against hormone-independent human A549 cells at 4 mM after 12 hrs by CCK-8 assay. The gist of the method: (§1)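 A549 adherent cells in DMEM with FBS and penicillin-streptomycin at 37 °C, 5% CO2. Seeded at 1 × 10^4 cells/well and attached for 12 h. Compound applied for 12 h, followed by 3 h in serum-free medium with 10% CCK-8. OD at 450 nm. Viability expressed as 100 × (S−B)/(K−B) relative to untreated cells.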
Background: Tetrazolium assays rely on reduction of a dye to a coloured formazan, in cell work by metabolically active cells.

The subject of assay [2] is A549. Description: Cytotoxicity against hormone-independent human A549 cells at 2 mM after 12 hrs by CCK-8 assay. The essentials:
as §1

In assay [3] the test system is LoVo. Description: Cytotoxicity against hormone-independent human LoVo cells at 8 mM after 12 hrs by CCK-8 assay. The essentials: (§2)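 For LoVo colorectal adenocarcinoma cells, cultured in DMEM supplemented with FBS and penicillin-streptomycin (37 °C, 5% CO2), 2.5 × 10^4 cells/well were plated 12 h ahead, then treated 12 h. Read-out: CCK-8 (10% in serum-free medium, 3 h), absorbance 450 nm. Percent viability = 100 × (S−B)/(K−B) using blank and control wells.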

Assay [4] has as its system LoVo. Description: Cytotoxicity against hormone-independent human LoVo cells at 2 mM after 12 hrs by CCK-8 assay. The gist of the method: as §2
The subject of assay [5] is K562. Description: Cytotoxicity against human K562 cells at 2 mM after 12 hrs by CCK-8 assay. The essentials:
(§3)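 Suspension K562 cells maintained in RPMI 1640 with FBS and penicillin-streptomycin at 37 °C, 5% CO2. Seeded at 2 × 10^4 cells/well and exposed 12 h at the given concentration. Then incubated 3 h with 10% CCK-8 in serum-free medium. OD 450 nm. Viability% = 100 × (S−B)/(K−B) versus blank and untreated control.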

Assay [6] relates to K562. Description: Cytotoxicity against human K562 cells at 6 mM after 12 hrs by CCK-8 assay. The gist of the method:
as §3

Assay [7] relates to A549. Description: Cytotoxicity against hormone-independent human A549 cells at 6 mM after 12 hrs by CCK-8 assay. The essentials:
as §1

The test system of assay [8] is HeLa. Description: Cytotoxicity against hormone-dependent human HeLa cells at 4 mM after 12 hrs by CCK-8 assay. The essentials: (§4)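 HeLa cells (adherent) in F-12K medium with fetal bovine serum and penicillin-streptomycin, 37 °C, 5% CO2. Seeded at 1 × 10^4 cells/well and allowed to form a monolayer for 12 h. Treated 12 h at the stated concentration. Medium then replaced with serum-free medium containing 10% CCK-8 for 3 h. OD read at 450 nm. Viability% = 100 × (S−B)/(K−B) against blank and untreated control.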

In assay [9] the test system is MCF7. Description: Cytotoxicity against hormone-dependent human MCF7 cells at 4 mM after 12 hrs by CCK-8 assay. The essentials:
(§5)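 MCF-7 monolayers grown in DMEM plus FBS and penicillin-streptomycin (37 °C, 5% CO2), plated 5 × 10^4 cells/well 12 h before dosing. Exposure 12 h at the listed concentration. Viability measured by WST-8 (CCK-8) reduction: 10% CCK-8 in serum-free medium, 3 h, absorbance 450 nm. Viability% = 100 × (sample−blank)/(control−blank).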

The subject of assay [10] is HeLa. Description: Cytotoxicity against hormone-dependent human HeLa cells at 2 mM after 12 hrs by CCK-8 assay. The gist of the method: as §4
The test system of assay [11] is MCF7. Description: Cytotoxicity against hormone-dependent human MCF7 cells at 2 mM after 12 hrs by CCK-8 assay. The gist of the method: as §5
The test system of assay [12] is K562. Description: Cytotoxicity against human K562 cells at 4 mM after 12 hrs by CCK-8 assay. The gist of the method:
as §3

Assay [13] deals with HeLa. Description: Cytotoxicity against hormone-dependent human HeLa cells at 8 mM after 12 hrs by CCK-8 assay. The gist of the method: as §4
Assay [14] concerns LoVo. Description: Cytotoxicity against hormone-independent human LoVo cells at 6 mM after 12 hrs by CCK-8 assay. The gist of the method:
as §2

The test system of assay [15] is K562. Description: Cytotoxicity against human K562 cells at 8 mM after 12 hrs by CCK-8 assay. The gist of the method:
as §3

The test system of assay [16] is HeLa. Description: Cytotoxicity against hormone-dependent human HeLa cells at 6 mM after 12 hrs by CCK-8 assay. The gist of the method:
as §4

The test system of assay [17] is MCF7. Description: Cytotoxicity against hormone-dependent human MCF7 cells at 6 mM after 12 hrs by CCK-8 assay. The essentials:
as §5

The test system of assay [18] is A549. Description: Cytotoxicity against hormone-independent human A549 cells at 8 mM after 12 hrs by CCK-8 assay. The gist of the method:
as §1

The test system of assay [19] is MCF7. Description: Cytotoxicity against hormone-dependent human MCF7 cells at 8 mM after 12 hrs by CCK-8 assay. The gist of the method: as §5
The test system of assay [20] is LoVo. Description: Cytotoxicity against hormone-independent human LoVo cells at 4 mM after 12 hrs by CCK-8 assay. The gist of the method: as §2

Take `OC[C@H]1SC(O)[C@H](O)[C@@H](O)[C@@H]1O` (stereo not given in full): the Activity is 96% in assay [1]; 79% in assay [2]; 88% in assay [3]; 28% in assay [4]; 6% in [5]; 94% in assay [6]. Further, the Activity came out at 96% in assay [7]; 90% in [8]; 25% in [9]; 70% in assay [10]; 17% in assay [11]; 45% in assay [12]. The Activity in [13] is listed as 98%; in [14], 85%; in assay [15], 98%; in assay [16], 99%; in assay [17], 40%; in [18], 97%. Moreover, the Activity is 49% in [19] and 54% in assay [20].

For `OC[C@@]12CO[C@H](O1)[C@H](O)[C@@H](O)[C@H]2O`, the Activity is on record as 4% in assay [1]; 23% in [2]; 12% in assay [3]; 9% in assay [4]; 5% in [7]; 4% in [8]. For the same compound, the Activity is on record as 2% in assay [9]; 4% in assay [10]; 6% in [11]; 3% in [13]; 13% in [14]; 5% in assay [17]. Moreover, the Activity in [18] was found to be 7%; in assay [19], 3%; in assay [20], 7%.

Consider `O[C@@H]1[C@@H](O)[C@H](O)[C@]2(CO2)[C@@H](O)[C@H]1O`, for which the Activity is 24% in [3]; 6% in [5]; 26% in assay [6]; 20% in assay [7]; 46% in [9]; 22% in assay [11]. Besides, the Activity in [12] amounted to 20%; in [13] it was 7%; in assay [14] it was 5%; in [15] it was 36%; in assay [16], 2%; in [17], 53%. For the same compound, the Activity is given as 26% in assay [18] and 66% in [19].

Regarding `OCC1(O)SC[C@@H](O)C(O)C1O` (single isomer, unassigned), the Activity in assay [1] was found to be 44%; in assay [2], 44%; in assay [3], 42%; in assay [4], 28%; in [7] it was 46%; in assay [8] it was 30%. For the same compound, the Activity stood at 7% in [9]; 28% in assay [10]; 3% in assay [11]; 51% in [13]; 32% in assay [14]; 48% in assay [16]. For the same compound, the Activity in assay [17] came to 3%; in assay [18], 55%; in assay [19], 2%; in assay [20] it was 25%.
